Measurements published in ChEMBL document CHEMBL1629583, “Establishment of in vitro susceptibility testing methodologies and comparative activities of piperacillin in combination with the penem {beta}-lactamase inhibitor BLI-489” (2009).

Experiments:
Assay type in all cases: functional
Burkholderia cepacia = experiment: Antimicrobial activity against Burkholderia cepacia clinical isolate after 18 to 22 hrs by broth microdilution method in presence of beta-lactamase inhibitor BLI-489
Summary of the method: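 CLSI broth microdilution in Mueller-Hinton II broth. Piperacillin serial dilutions were combined with BLI-489 held constant at 4 μg/ml. Inoculum was 10^5 CFU/ml. Plates were incubated 18 to 22 h at 35°C in ambient air. MIC was the lowest concentration completely inhibiting growth seen by the unaided eye. Piperacillin-tazobactam interpretive criteria were applied.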

[1] = tested on: Staphylococcus epidermidis; experiment: Antimicrobial activity against methicillin-susceptible Staphylococcus epidermidis clinical isolate after 18 to 22 hrs by broth microdilution method in presence of beta-lactamase inhibitor Tazobactam
Summary of the method: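 CLSI broth microdilution of piperacillin-tazobactam in Mueller-Hinton II broth with serial dilutions. Inoculum was 10^5 CFU/ml. Incubation was 18 to 22 h at 35°C in ambient air. MIC was read as the lowest concentration giving complete inhibition of growth visible to the unaided eye.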

Bacteroides uniformis = experiment: Antimicrobial activity against Bacteroides uniformis clinical isolate after 18 to 22 hrs by broth microdilution method in presence of beta-lactamase inhibitor BLI-489
[2] = tested on: Peptostreptococcus anaerobius; experiment: Antimicrobial activity against Peptostreptococcus anaerobius clinical isolate after 18 to 22 hrs by broth microdilution method in presence of beta-lactamase inhibitor BLI-489
Citrobacter koseri = experiment: Antimicrobial activity against Citrobacter koseri clinical isolate after 18 to 22 hrs by broth microdilution method in presence of beta-lactamase inhibitor Tazobactam
Summary of the method: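 Piperacillin-tazobactam was tested on recent clinical isolates by CLSI broth microdilution in Mueller-Hinton II broth, with tazobactam at constant 4 μg/ml. Wells held 10^5 CFU/ml and were incubated 18 to 22 h at 35°C in ambient air. MIC was the lowest concentration with no growth visible to the unaided eye.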

Klebsiella pneumoniae = experiment: Antimicrobial activity against class A extended spectrum beta-lactamase- and class D OXA- producing Klebsiella pneumoniae clinical isolate after 18 to 22 hrs by broth microdilution method in presence of beta-lactamase inhibitor BLI-489
Summary of the method: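 CLSI broth microdilution in Mueller-Hinton II broth. Serial dilutions of piperacillin were tested with BLI-489 held at a constant 4 μg/ml. Inoculum was 10^5 CFU/ml. Plates were incubated 18 to 22 h at 35°C in ambient air. MIC was the lowest concentration giving complete growth inhibition by unaided eye.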

Morganella morganii = experiment: Antimicrobial activity against Morganella morganii clinical isolate after 18 to 22 hrs by broth microdilution method in presence of beta-lactamase inhibitor Tazobactam
Summary of the method: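 Piperacillin-tazobactam was tested by CLSI broth microdilution in Mueller-Hinton II broth against clinical isolates. Inoculum was 10^5 CFU/ml, with 18 to 22 h incubation at 35°C in ambient air. MIC was read as the lowest concentration completely inhibiting visible growth.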

**Q.** `CCN1CCN(C(=O)N[C@@H](C(=O)N[C@@H]2C(=O)N3[C@@H]2SC(C)(C)[C@@H]3C(=O)O)c2ccccc2)C(=O)C1=O` [PIPERACILLIN] was tested. Which MIC50 (Burkholderia cepacia) did it give?
**A.** Its MIC50 is 1 µg/mL.

**Q.** What about the MIC90 (Burkholderia cepacia) of the same molecule?
**A.** Its MIC90 is 2 µg/mL.

**Q.** What about the MIC50 [1] of the same molecule?
**A.** Its MIC50 is 0.25 µg/mL.

**Q.** What about the MIC90 [1] of the same molecule?
**A.** Its MIC90 is 0.5 µg/mL.

**Q.** What about the MIC50 (Bacteroides uniformis) of the same molecule?
**A.** The MIC50 was 4 µg/mL.

**Q.** And the MIC90 (Bacteroides uniformis)?
**A.** Its MIC90 is 8 µg/mL.

**Q.** And the MIC [2]?
**A.** The MIC was at most 0.015 µg/mL.

**Q.** What about the MIC50 [2] of the same molecule?
**A.** Its MIC50 is at most 0.015 µg/mL.

**Q.** What about the MIC90 [2] of the same molecule?
**A.** The MIC90 was at most 0.015 µg/mL.

**Q.** What about the MIC50 (Citrobacter koseri) of the same molecule?
**A.** The MIC50 was 2 µg/mL.

**Q.** What about the MIC90 (Citrobacter koseri) of the same molecule?
**A.** Its MIC90 is 16 µg/mL.

**Q.** What about the MIC50 (Klebsiella pneumoniae) of the same molecule?
**A.** The MIC50 was 8 µg/mL.

**Q.** And the MIC90 (Klebsiella pneumoniae)?
**A.** Its MIC90 is 64 µg/mL.

**Q.** What about the MIC50 (Morganella morganii) of the same molecule?
**A.** The MIC50 was 0.5 µg/mL.

**Q.** What about the MIC90 (Morganella morganii) of the same molecule?
**A.** The MIC90 was 1 µg/mL.
